ChEMBL document CHEMBL1132401, “Glycosylation of fluoroquinolones through direct and oxygenated polymethylene linkages as a sugar-mediated active transport system for antimicrobials” (1999)
Converted amounts (≈) assume the structure as drawn.

Assays:
Klebsiella oxytoca [1] = test: Minimum concentration required to prevent the growth of cipro resistant (Cipro-R) Klebsiella oxytoca strain A3530
Enterococcus faecalis [2] = test: Minimum concentration required to prevent the growth of vancomycin resistant (VanA) Enterococcus faecalis strain A0401; type: functional
Outline: (§1)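 Agar dilution susceptibility testing per NCCLS guidelines against resistant clinical isolates, with nonresistant ATCC stock strains run as controls. Plates were read at 19–24 h of incubation. MIC reported in µg/mL.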

[3] = tested on: Staphylococcus epidermidis; test: Minimum concentration required to prevent the growth of multiply resistant Staphylococcus epidermidis (MRSE) coag.-neg. Staph. A0245; type: functional
Outline: as §1

Enterococcus faecium [4] = test: Minimum concentration required to prevent the growth of nonresistant stock strain Enterococcus faecium 19434 from American Type Culture Collection (ATCC); type: functional
Outline: (§2)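 Agar dilution susceptibility testing per NCCLS guidelines, covering clinical isolates (including resistant phenotypes) and nonresistant ATCC stock strains as controls. Plates read after 19–24 h of incubation. MIC reported in μg/mL.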

Enterococcus faecalis [5] = test: Minimum concentration required to prevent the growth of high level gentamicin and beta- lactamase resistant (HLGR, BLA+) Enterococcus faecalis strain A0090; type: functional
Outline: as §1

Staphylococcus aureus [6] = test: Minimum concentration required to prevent the growth of multiply resistant (MRSA) and cipro resistant (Cipro-R) Staphylococcus aureus strain A2800; type: functional
Outline: as §1

Escherichia coli [7] = test: Minimum concentration required to prevent the growth of cipro resistant (Cipro-R) Escherichia coli strain AA; type: functional
Outline: as §2

Listeria monocytogenes [8] = test: Minimum concentration required to prevent the growth of Listeria monocytogenes strain A0182; type: functional
Outline: as §2

Enterococcus faecium [9] = test: Minimum concentration required to prevent the growth of vancomycin resistant (VanA) Enterococcus faecium strain A1745; type: functional
Outline: as §1

Staphylococcus aureus [10] = test: Minimum concentration required to prevent the growth of multiply resistant (MRSA) Staphylococcus aureus strain A0171; type: functional
Outline: as §1

Enterococcus faecalis [11] = test: Minimum concentration required to prevent the growth of vancomycin resistant (VanB) Enterococcus faecalis strain A1081; type: functional
Outline: as §1

[12] = tested on: Staphylococcus epidermidis; test: Minimum concentration required to prevent the growth of multiply resistant Staphylococcus epidermidis (MRSE) coag.-neg. Staph. A0244; type: functional
Outline: as §1

[13] = tested on: Staphylococcus epidermidis; test: Minimum concentration required to prevent the growth of multiply resistant Staphylococcus epidermidis (MRSE) and cipro resistant (Cipro-R) coag.-neg. Staph. A0248; type: functional
Outline: as §1

Enterococcus faecium [14] = test: Minimum concentration required to prevent the growth of vancomycin resistant (VanB) Enterococcus faecium strain A0803; type: functional
Outline: as §1

Escherichia coli [15] = test: Minimum concentration required to prevent the growth of cipro resistant (Cipro-R) Escherichia coli strain A3529; type: functional
Outline: as §2

Enterococcus faecalis [16] = test: Minimum concentration required to prevent the growth of vancomycin resistant (VanB) Enterococcus faecalis strain A1079; type: functional
Outline: as §1

Enterococcus faecalis [17] = test: Minimum concentration required to prevent the growth of high level gentamicin and beta- lactamase resistant (HLGR, BLA+) Enterococcus faecalis strain A0089; type: functional
Outline: as §1

Listeria monocytogenes [18] = test: Minimum concentration required to prevent the growth of Listeria monocytogenes strain A0183; type: functional
Outline: as §2

Enterococcus faecalis [19] = test: Minimum concentration required to prevent the growth of nonresistant stock strain Enterococcus faecalis 51299 from American Type Culture Collection (ATCC); type: functional
Outline: as §1

Staphylococcus aureus [20] = test: Minimum concentration required to prevent the growth of multiply resistant (MRSA) Staphylococcus aureus strain A0170; type: functional
Outline: as §1

Pseudomonas aeruginosa [21] = test: Minimum concentration required to prevent the growth of Pseudomonas aeruginosa strain 28215; type: functional
Outline: as §2

Pseudomonas aeruginosa [22] = test: Minimum concentration required to prevent the growth of Pseudomonas aeruginosa strain 28245; type: functional
Outline: as §2

Enterococcus faecalis [23] = test: Minimum concentration required to prevent the growth of nonresistant stock strain Enterococcus faecalis 29212 from American Type Culture Collection (ATCC); type: functional
Outline: as §1

Enterococcus faecalis [24] = test: Minimum concentration required to prevent the growth of vancomycin resistant (VanA) Enterococcus faecalis strain A0402; type: functional
Outline: as §1

Staphylococcus aureus [25] = test: Minimum concentration required to prevent the growth of multiply resistant (MRSA) and cipro resistant (Cipro-R) Staphylococcus aureus strain A2043; type: functional
Outline: as §1

Escherichia coli [26] = test: Minimum concentration required to prevent the growth of nonresistant stock Escherichia coli strain 25922 from American Type Culture Collection (ATCC); type: functional; conditions: ATCC25922
Outline: as §2

Enterococcus faecium [27] = test: Minimum concentration required to prevent the growth of vancomycin resistant (VanB) Enterococcus faecium strain A1087; type: functional; conditions: Enterococcus faecium; read-out: MIC
Outline: as §1

Enterococcus faecium [28] = test: Minimum concentration required to prevent the growth of vancomycin resistant (VanA) Enterococcus faecium strain A2320; type: functional
Outline: as §1

Escherichia coli [29] = test: Minimum concentration required to prevent the growth of cipro resistant (Cipro-R) Escherichia coli strain A3228; type: functional
Outline: as §2

[30] = tested on: Staphylococcus epidermidis; test: Minimum concentration required to prevent the growth of multiply resistant Staphylococcus epidermidis (MRSE) and cipro resistant (Cipro-R) coag.-neg. Staph. A0247; type: functional
Outline: as §1

Klebsiella pneumoniae = test: Minimum concentration required to prevent the growth of cipro resistant (Cipro-I) Klebsiella pneumoniae strain AM; type: functional
Outline: as §1

Klebsiella oxytoca [31] = test: Minimum concentration required to prevent the growth of cipro resistant (Cipro-I) Klebsiella oxytoca strain A3530; type: functional
Outline: as §1

[32] = Enterococcus faecalis, read-out: MIC
[33] = Staphylococcus epidermidis, read-out: MIC
[34] = Enterococcus faecium, read-out: MIC
[35] = Escherichia coli, read-out: MIC
[36] = Listeria monocytogenes, read-out: MIC
[37] = Staphylococcus aureus, read-out: MIC

SMILES: O=C(O)c1cn(C2CC2)c2cc(N3CCN(C4OC(CO)C(O)C(O)C4O)CC3)c(F)cc2c1=O (stereo in doubt; form 1)
- MIC (Klebsiella oxytoca [1]): 8 µg/mL (≈ 16.2 µM)
- MIC (Enterococcus faecalis [2]; [32]): 2 µg/mL (≈ 4.05 µM)
- MIC [3, 33]: 0.5 µg/mL (≈ 1.01 µM)
- MIC (Enterococcus faecium [4]; [34]): 8 µg/mL (≈ 16.2 µM)
- MIC (Enterococcus faecalis [5]): 1 µg/mL (≈ 2.03 µM)
- MIC (Staphylococcus aureus [6]): > 32 µg/mL
- MIC (Escherichia coli [7]; [35]): 8 µg/mL (≈ 16.2 µM)
- MIC (Listeria monocytogenes [8]; [36]): 2 µg/mL (≈ 4.05 µM)
- MIC (Enterococcus faecium [9]): > 32 µg/mL
- MIC (Staphylococcus aureus [10]; [37]): 0.5 µg/mL (≈ 1.01 µM)
- MIC (Enterococcus faecalis [11]; [32]): 0.5 µg/mL (≈ 1.01 µM)
- MIC [12, 33]: 1 µg/mL (≈ 2.03 µM)
- MIC [13]: > 32 µg/mL
- MIC (Enterococcus faecium [14]; [34]): 4 µg/mL (≈ 8.11 µM)
- MIC (Escherichia coli [15]; [35]): 32 µg/mL (≈ 64.8 µM)
- MIC (Enterococcus faecalis [16]): 1 µg/mL (≈ 2.03 µM)
- MIC (Enterococcus faecalis [17]; [32]): 2 µg/mL (≈ 4.05 µM)
- MIC (Listeria monocytogenes [18]; [36]): 2 µg/mL (≈ 4.05 µM)
- MIC (Enterococcus faecalis [19]; [32]): 0.5 µg/mL (≈ 1.01 µM)
- MIC (Staphylococcus aureus [20]; [37]): 0.5 µg/mL (≈ 1.01 µM)
- MIC (Pseudomonas aeruginosa [21]; Pseudomonas aeruginosa, read-out: MIC): 0.25 µg/mL (≈ 0.507 µM)
- MIC (Pseudomonas aeruginosa [22]): 1 µg/mL (≈ 2.03 µM)
- MIC (Enterococcus faecalis [23]): 1 µg/mL (≈ 2.03 µM)
- MIC (Enterococcus faecalis [24]; [32]): 2 µg/mL (≈ 4.05 µM)
- MIC (Staphylococcus aureus [25]): > 32 µg/mL
- MIC (Escherichia coli [26]): < 0.03 µg/mL
- MIC (Enterococcus faecium [27]): 4 µg/mL (≈ 8.11 µM)
- MIC (Enterococcus faecium [28]): > 32 µg/mL
- MIC (Escherichia coli [29]): > 32 µg/mL
- MIC [30]: > 32 µg/mL
- MIC (Klebsiella pneumoniae; Klebsiella pneumoniae, read-out: MIC): 2 µg/mL (≈ 4.05 µM)

SMILES: O=C(O)c1cn(C2CC2)c2cc(N3CCN(C4OC(CO)C(O)C(O)C4O)CC3)c(F)cc2c1=O (stereo in doubt; form 2)
- MIC (Enterococcus faecalis [2]): 2 µg/mL (≈ 4.05 µM)
- MIC [3]: 0.5 µg/mL (≈ 1.01 µM)
- MIC (Enterococcus faecium [4]): 8 µg/mL (≈ 16.2 µM)
- MIC (Escherichia coli [7]): 8 µg/mL (≈ 16.2 µM)
- MIC (Listeria monocytogenes [8]): 2 µg/mL (≈ 4.05 µM)
- MIC (Enterococcus faecium [9]): > 32 µg/mL
- MIC (Staphylococcus aureus [10]): 0.5 µg/mL (≈ 1.01 µM)
- MIC (Enterococcus faecalis [11]): 0.5 µg/mL (≈ 1.01 µM)
- MIC [12]: 1 µg/mL (≈ 2.03 µM)
- MIC (Enterococcus faecium [14]): 2 µg/mL (≈ 4.05 µM)
- MIC (Escherichia coli [15]): 32 µg/mL (≈ 64.8 µM)
- MIC (Klebsiella oxytoca [31]): 8 µg/mL (≈ 16.2 µM)
- MIC (Enterococcus faecalis [17]): 1 µg/mL (≈ 2.03 µM)
- MIC (Listeria monocytogenes [18]): 2 µg/mL (≈ 4.05 µM)
- MIC (Enterococcus faecalis [19]): 1 µg/mL (≈ 2.03 µM)
- MIC (Staphylococcus aureus [20]): 0.5 µg/mL (≈ 1.01 µM)
- MIC (Pseudomonas aeruginosa [21]): 0.5 µg/mL (≈ 1.01 µM)
- MIC (Pseudomonas aeruginosa [22]): 4 µg/mL (≈ 8.11 µM)
- MIC (Enterococcus faecalis [24]): 1 µg/mL (≈ 2.03 µM)
- MIC (Klebsiella pneumoniae): 2 µg/mL (≈ 4.05 µM)
